Reference: ChEMBL document CHEMBL1165969, “Synthesis and cytotoxicity of novel indirubin-5-carboxamides” (Bioorg Med Chem, 2010)

What was measured:
[1] = molecular target: Ribosomal protein S6 kinase beta-1 (Homo sapiens) (UniProt P23443); assay: Inhibition of p70S6K1 assessed as residual activity at 1 uM after 80 mins by microplate scintillation counting
Procedure, shortened: (§1)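 Kinase profiling was outsourced to a contract laboratory as a panel of 30 protein kinases. Each compound was tested at two concentrations, and residual kinase activity was recorded.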

[2] = molecular target: T1, Cyclin-dependent kinase 2/cyclin E1 (Homo sapiens) (UniProt P24864+P24941); assay: Inhibition of CDK2/Cyclin E assessed as residual activity at 1 uM after 80 mins by microplate scintillation counting; type: protein-complex assay
[3] = molecular target: Tyrosine-protein kinase ABL1 (Homo sapiens) (UniProt P00519); assay: Inhibition of ABL1 assessed as residual activity at 10 uM after 80 mins by microplate scintillation counting
[4] = molecular target: Tyrosine-protein kinase Fgr (Homo sapiens) (UniProt P09769); assay: Inhibition of FGR assessed as residual activity at 10 uM after 80 mins by microplate scintillation counting
[5] = molecular target: Focal adhesion kinase 1 (Homo sapiens) (UniProt Q05397); assay: Inhibition of FAK assessed as residual activity at 1 uM after 80 mins by microplate scintillation counting
[6] = molecular target: Serine/threonine-protein kinase B-raf (Homo sapiens) (UniProt P15056); assay: Inhibition of B-Raf assessed as residual activity at 10 uM after 80 mins by microplate scintillation counting
[7] = molecular target: Muscle, skeletal receptor tyrosine-protein kinase (Homo sapiens) (UniProt O15146); assay: Inhibition of MUSK assessed as residual activity at 10 uM after 80 mins by microplate scintillation counting
[8] = molecular target: Aurora kinase A (Homo sapiens) (UniProt O14965); assay: Inhibition of Aurora A assessed as residual activity at 10 uM after 80 mins by microplate scintillation counting
[9] = molecular target: Proto-oncogene tyrosine-protein kinase receptor Ret (Homo sapiens) (UniProt P07949); assay: Inhibition of RET assessed as residual activity at 1 uM after 80 mins by microplate scintillation counting; procedure, shortened: as §1
[10] = molecular target: T2, Cyclin-dependent kinase 4/cyclin D1 (Homo sapiens) (UniProt P11802+P24385); assay: Inhibition of CDK4/Cyclin D1 assessed as residual activity at 10 uM after 80 mins by microplate scintillation counting; type: protein-complex assay
[11] = molecular target: Platelet-derived growth factor receptor alpha (Homo sapiens) (UniProt P16234); assay: Inhibition of PDGFRalpha assessed as residual activity at 10 uM after 80 mins by microplate scintillation counting
[12] = molecular target: Vascular endothelial growth factor receptor 3 (Homo sapiens) (UniProt P35916); assay: Inhibition of VEGFR3 assessed as residual activity at 1 uM after 80 mins by microplate scintillation counting; procedure, shortened: as §1
Sequence of Vascular endothelial growth factor receptor 3 (Homo sapiens) (P35916 whole entry): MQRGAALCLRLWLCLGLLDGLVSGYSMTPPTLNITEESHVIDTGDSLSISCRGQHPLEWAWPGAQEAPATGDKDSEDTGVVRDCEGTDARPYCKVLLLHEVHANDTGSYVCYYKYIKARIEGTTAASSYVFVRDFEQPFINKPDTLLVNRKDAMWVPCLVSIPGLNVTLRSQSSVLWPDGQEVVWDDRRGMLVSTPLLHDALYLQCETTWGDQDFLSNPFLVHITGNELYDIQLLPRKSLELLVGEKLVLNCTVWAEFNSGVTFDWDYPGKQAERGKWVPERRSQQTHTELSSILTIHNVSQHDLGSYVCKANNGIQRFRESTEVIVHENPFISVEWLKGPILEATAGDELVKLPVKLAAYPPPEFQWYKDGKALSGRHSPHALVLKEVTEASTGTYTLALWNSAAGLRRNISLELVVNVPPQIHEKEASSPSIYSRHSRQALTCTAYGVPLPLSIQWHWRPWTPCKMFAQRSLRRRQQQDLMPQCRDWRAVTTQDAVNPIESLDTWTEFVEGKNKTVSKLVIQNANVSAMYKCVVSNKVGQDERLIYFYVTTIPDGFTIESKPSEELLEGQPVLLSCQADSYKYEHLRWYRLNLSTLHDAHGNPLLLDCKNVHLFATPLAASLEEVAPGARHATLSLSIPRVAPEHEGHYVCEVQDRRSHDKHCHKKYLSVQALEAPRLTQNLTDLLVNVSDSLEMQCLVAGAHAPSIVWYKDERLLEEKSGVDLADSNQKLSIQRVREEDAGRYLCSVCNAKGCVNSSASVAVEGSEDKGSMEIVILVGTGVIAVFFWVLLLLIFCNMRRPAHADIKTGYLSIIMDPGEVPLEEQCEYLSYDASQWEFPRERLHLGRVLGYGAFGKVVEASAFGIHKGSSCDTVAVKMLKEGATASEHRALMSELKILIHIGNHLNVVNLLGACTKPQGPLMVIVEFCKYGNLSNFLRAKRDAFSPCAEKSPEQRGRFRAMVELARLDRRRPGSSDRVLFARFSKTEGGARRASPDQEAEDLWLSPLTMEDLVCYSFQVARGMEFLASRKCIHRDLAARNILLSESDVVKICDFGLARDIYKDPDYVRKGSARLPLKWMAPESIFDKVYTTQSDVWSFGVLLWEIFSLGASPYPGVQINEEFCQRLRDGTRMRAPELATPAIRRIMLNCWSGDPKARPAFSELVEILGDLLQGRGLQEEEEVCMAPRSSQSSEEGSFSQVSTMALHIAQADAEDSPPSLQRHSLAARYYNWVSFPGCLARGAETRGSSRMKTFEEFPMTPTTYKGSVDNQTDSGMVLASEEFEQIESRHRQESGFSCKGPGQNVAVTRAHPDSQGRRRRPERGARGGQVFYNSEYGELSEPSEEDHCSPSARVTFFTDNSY

[13] = molecular target: Mast/stem cell growth factor receptor Kit (Homo sapiens) (UniProt P10721); assay: Inhibition of KIT assessed as residual activity at 1 uM after 80 mins by microplate scintillation counting
[14] = molecular target: T1, Cyclin-dependent kinase 2/cyclin E1 (Homo sapiens); assay: Inhibition of CDK2/Cyclin E assessed as residual activity at 10 uM after 80 mins by microplate scintillation counting; type: protein-complex assay
[15] = molecular target: Receptor-type tyrosine-protein kinase FLT3 (Homo sapiens) (UniProt P36888); assay: Inhibition of FLT3 assessed as residual activity at 1 uM after 80 mins by microplate scintillation counting
Sequence of Receptor-type tyrosine-protein kinase FLT3 (Homo sapiens) (P36888 whole entry): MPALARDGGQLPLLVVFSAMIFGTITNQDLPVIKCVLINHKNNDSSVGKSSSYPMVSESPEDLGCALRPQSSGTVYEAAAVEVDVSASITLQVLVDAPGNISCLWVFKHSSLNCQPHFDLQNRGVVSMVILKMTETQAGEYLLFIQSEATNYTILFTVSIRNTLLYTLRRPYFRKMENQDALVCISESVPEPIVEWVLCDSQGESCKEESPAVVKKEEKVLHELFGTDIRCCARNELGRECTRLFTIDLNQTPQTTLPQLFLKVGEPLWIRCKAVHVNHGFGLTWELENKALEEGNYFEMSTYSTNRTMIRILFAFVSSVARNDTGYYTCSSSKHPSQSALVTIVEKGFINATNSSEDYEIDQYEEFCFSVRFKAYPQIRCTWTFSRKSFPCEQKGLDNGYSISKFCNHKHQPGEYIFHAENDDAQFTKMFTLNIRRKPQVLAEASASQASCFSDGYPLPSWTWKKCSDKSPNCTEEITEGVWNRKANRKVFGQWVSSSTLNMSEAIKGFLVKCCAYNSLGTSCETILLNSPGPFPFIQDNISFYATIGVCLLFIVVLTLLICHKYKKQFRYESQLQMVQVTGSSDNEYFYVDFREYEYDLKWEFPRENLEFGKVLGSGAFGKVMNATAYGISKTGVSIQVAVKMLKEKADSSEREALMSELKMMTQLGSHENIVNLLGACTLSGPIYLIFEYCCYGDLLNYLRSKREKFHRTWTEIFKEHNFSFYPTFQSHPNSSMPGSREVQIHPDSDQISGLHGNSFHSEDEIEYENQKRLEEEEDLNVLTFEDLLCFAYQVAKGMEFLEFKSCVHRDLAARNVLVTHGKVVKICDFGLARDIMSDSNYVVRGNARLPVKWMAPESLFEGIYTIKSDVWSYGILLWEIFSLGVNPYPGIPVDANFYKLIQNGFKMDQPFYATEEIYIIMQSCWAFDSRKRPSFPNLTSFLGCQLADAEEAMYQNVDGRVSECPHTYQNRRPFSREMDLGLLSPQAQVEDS

[16] = molecular target: Mast/stem cell growth factor receptor Kit (Homo sapiens) (UniProt P10721); assay: Inhibition of KIT assessed as residual activity at 10 uM after 80 mins by microplate scintillation counting
[17] = molecular target: Serine/threonine-protein kinase Chk2 (Homo sapiens) (UniProt O96017); assay: Inhibition of CHK2 assessed as residual activity at 1 uM after 80 mins by microplate scintillation counting
Sequence of Serine/threonine-protein kinase Chk2 (Homo sapiens) (O96017 whole entry): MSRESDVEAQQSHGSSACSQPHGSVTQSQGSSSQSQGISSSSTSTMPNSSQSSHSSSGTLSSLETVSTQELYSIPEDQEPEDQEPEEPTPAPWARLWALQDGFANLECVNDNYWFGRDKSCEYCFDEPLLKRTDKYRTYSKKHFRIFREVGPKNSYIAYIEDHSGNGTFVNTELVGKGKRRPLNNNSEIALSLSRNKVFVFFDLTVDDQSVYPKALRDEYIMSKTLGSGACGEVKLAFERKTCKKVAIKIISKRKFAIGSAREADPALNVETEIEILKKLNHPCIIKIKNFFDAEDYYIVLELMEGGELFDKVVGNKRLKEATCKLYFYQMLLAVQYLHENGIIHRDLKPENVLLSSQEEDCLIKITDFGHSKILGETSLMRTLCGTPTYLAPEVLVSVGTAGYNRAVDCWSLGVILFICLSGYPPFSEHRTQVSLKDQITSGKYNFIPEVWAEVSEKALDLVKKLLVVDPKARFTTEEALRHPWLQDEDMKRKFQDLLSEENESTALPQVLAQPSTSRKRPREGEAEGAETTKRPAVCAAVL

[18] = molecular target: Aurora kinase B (Homo sapiens) (UniProt Q96GD4); assay: Inhibition of Aurora B assessed as residual activity at 10 uM after 80 mins by microplate scintillation counting
[19] = molecular target: Fibroblast growth factor receptor 1 (Homo sapiens) (UniProt P11362); assay: Inhibition of FGFR1 assessed as residual activity at 10 uM after 80 mins by microplate scintillation counting
Sequence of Fibroblast growth factor receptor 1 (Homo sapiens) (P11362 22-822 limits assumed): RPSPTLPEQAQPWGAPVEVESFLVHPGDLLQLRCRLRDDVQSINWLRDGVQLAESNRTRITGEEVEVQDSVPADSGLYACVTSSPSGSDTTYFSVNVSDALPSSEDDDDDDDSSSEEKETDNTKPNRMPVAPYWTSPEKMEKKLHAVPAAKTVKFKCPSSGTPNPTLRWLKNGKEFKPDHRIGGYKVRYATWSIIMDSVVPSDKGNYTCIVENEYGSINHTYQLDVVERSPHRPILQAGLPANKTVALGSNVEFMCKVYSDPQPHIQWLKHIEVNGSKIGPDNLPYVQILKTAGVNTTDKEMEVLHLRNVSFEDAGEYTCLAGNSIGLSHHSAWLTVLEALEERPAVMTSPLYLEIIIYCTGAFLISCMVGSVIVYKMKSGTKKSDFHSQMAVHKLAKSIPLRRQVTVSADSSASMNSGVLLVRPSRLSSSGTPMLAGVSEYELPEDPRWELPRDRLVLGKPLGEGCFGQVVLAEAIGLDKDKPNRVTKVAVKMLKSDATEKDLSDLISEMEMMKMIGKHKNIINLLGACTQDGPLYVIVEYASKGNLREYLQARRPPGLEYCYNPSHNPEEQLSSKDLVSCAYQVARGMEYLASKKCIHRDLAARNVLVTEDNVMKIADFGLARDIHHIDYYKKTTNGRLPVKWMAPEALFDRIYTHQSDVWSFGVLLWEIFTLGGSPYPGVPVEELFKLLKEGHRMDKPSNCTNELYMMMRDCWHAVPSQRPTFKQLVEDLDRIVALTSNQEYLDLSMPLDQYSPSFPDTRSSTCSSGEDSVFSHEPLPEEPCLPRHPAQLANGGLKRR

[20] = molecular target: Epidermal growth factor receptor (Homo sapiens) (UniProt P00533); assay: Inhibition of EGFR assessed as residual activity at 10 uM after 80 mins by microplate scintillation counting
[21] = molecular target: Receptor-type tyrosine-protein kinase FLT3 (Homo sapiens) (UniProt P36888); assay: Inhibition of FLT3 assessed as residual activity at 10 uM after 80 mins by microplate scintillation counting
[22] = molecular target: Receptor tyrosine-protein kinase erbB-2 (Homo sapiens) (UniProt P04626); assay: Inhibition of ERBB2 assessed as residual activity at 1 uM after 80 mins by microplate scintillation counting
[23] = molecular target: Focal adhesion kinase 1 (Homo sapiens) (UniProt Q05397); assay: Inhibition of FAK assessed as residual activity at 10 uM after 80 mins by microplate scintillation counting
[24] = molecular target: Ribosomal protein S6 kinase beta-1 (Homo sapiens) (UniProt P23443); assay: Inhibition of p70S6K1 assessed as residual activity at 10 uM after 80 mins by microplate scintillation counting; procedure, shortened: as §1
[25] = molecular target: Vascular endothelial growth factor receptor 2 (Homo sapiens) (UniProt P35968); assay: Inhibition of VEGFR2 assessed as residual activity at 1 uM after 80 mins by microplate scintillation counting; procedure, shortened: as §1
[26] = molecular target: Tyrosine-protein kinase JAK2 (Homo sapiens) (UniProt O60674); assay: Inhibition of JAK2 assessed as residual activity at 1 uM after 80 mins by microplate scintillation counting
[27] = molecular target: Cyclin-dependent kinase 1/cyclin B1 (Homo sapiens) (UniProt P06493+P14635); assay: Inhibition of CDK1/Cyclin B1 assessed as residual activity at 10 uM after 80 mins by microplate scintillation counting; type: protein-complex assay
[28] = molecular target: T2, Cyclin-dependent kinase 4/cyclin D1 (Homo sapiens); assay: Inhibition of CDK4/Cyclin D1 assessed as residual activity at 1 uM after 80 mins by microplate scintillation counting; type: protein-complex assay
[29] = molecular target: Vascular endothelial growth factor receptor 3 (Homo sapiens) (UniProt P35916); assay: Inhibition of VEGFR3 assessed as residual activity at 10 uM after 80 mins by microplate scintillation counting; procedure, shortened: as §1
[30] = molecular target: T3, Cyclin-dependent kinase 5/CDK5 activator 1 (Homo sapiens) (UniProt Q00535+Q15078); assay: Inhibition of CDK5/p35 assessed as residual activity at 1 uM after 80 mins by microplate scintillation counting; type: protein-complex assay
T3 sequence (Q00535 whole entry): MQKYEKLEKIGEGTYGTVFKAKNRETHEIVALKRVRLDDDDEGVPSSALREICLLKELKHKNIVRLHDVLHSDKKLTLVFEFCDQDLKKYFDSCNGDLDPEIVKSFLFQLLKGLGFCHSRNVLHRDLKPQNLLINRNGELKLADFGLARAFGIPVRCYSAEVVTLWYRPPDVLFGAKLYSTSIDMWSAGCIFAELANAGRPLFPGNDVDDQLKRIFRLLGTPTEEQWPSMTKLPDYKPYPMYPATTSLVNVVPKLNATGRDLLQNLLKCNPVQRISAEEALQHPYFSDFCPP
T3 sequence (Q15078 99-307 partner limits assumed): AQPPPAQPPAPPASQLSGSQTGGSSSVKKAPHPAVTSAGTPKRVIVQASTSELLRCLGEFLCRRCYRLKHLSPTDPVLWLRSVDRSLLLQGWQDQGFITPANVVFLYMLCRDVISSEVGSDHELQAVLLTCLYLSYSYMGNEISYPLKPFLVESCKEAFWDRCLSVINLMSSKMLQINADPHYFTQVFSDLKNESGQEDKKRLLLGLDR

[31] = molecular target: Serine/threonine-protein kinase Chk1 (Homo sapiens) (UniProt O14757); assay: Inhibition of CHK1 assessed as residual activity at 10 uM after 80 mins by microplate scintillation counting
[32] = molecular target: T3, Cyclin-dependent kinase 5/CDK5 activator 1 (Homo sapiens); assay: Inhibition of CDK5/p35 assessed as residual activity at 10 uM after 80 mins by microplate scintillation counting; type: protein-complex assay
[33] = molecular target: RAF proto-oncogene serine/threonine-protein kinase (Homo sapiens) (UniProt P04049); assay: Inhibition of RAF1 assessed as residual activity at 10 uM after 80 mins by microplate scintillation counting; procedure, shortened: as §1
[34] = molecular target: Fibroblast growth factor receptor 1 (Homo sapiens) (UniProt P11362); assay: Inhibition of FGFR1 assessed as residual activity at 1 uM after 80 mins by microplate scintillation counting
[35] = molecular target: Serine/threonine-protein kinase Chk2 (Homo sapiens) (UniProt O96017); assay: Inhibition of CHK2 assessed as residual activity at 10 uM after 80 mins by microplate scintillation counting
[36] = molecular target: Insulin-like growth factor 1 receptor (Homo sapiens) (UniProt P08069); assay: Inhibition of IGF1R assessed as residual activity at 10 uM after 80 mins by microplate scintillation counting
[37] = molecular target: Glycogen synthase kinase-3 beta (Homo sapiens, UniProt P49841); assay: Inhibition of GSK3-beta assessed as residual activity at 10 uM after 80 mins by microplate scintillation counting

Sequence of Ribosomal protein S6 kinase beta-1 (Homo sapiens) (P23443 whole entry, looked up): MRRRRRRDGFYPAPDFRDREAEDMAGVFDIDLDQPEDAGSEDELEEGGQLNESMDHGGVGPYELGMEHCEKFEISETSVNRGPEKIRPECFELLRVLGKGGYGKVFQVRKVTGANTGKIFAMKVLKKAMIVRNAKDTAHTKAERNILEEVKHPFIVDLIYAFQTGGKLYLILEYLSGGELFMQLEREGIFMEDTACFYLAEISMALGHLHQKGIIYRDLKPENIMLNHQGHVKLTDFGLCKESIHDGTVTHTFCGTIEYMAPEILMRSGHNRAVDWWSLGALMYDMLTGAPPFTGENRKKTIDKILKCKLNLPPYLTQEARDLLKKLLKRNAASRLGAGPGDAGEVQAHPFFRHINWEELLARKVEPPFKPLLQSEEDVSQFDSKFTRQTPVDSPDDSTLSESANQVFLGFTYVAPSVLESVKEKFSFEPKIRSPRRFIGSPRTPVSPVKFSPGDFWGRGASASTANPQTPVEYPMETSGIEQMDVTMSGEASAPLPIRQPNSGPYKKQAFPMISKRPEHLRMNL

Activity [1]: 94%
Activity [2]: 63%
Activity [3]: 26%
Activity [4]: < 50%
Activity [5]: 103%
Activity [6]: 106%
Activity [7]: 31%
Activity [8]: 63%
Activity [9]: 78%
Activity [10]: 18%
Activity [11]: 31%
Activity [12]: 99%
Activity [13]: 98%
Activity [14]: 14%
Activity [15]: 67%
Activity [16]: 129%
Activity [17]: 90%
Activity [18]: 73%
Activity [19]: 83%
Activity [20]: 43%
Activity [21]: 11%
Activity [22]: 99%
Activity [23]: 92%
Activity [24]: 48%
Activity [25]: 100%
Activity [26]: 95%
Activity [27]: 23%
Activity [28]: 64%
Activity [29]: 37%
Activity [30]: 53%
Activity [31]: 45%
Activity [32]: 16%
Activity [33]: 53%
Activity [34]: 88%
Activity [35]: 69%
Activity [36]: 103%
Activity [37]: 6%
SMILES: CN1CCN(c2ccc(NC(=O)c3ccc4c(c3)/C(=C3/Nc5ccccc5C3=O)C(=O)N4)cc2)CC1
